Screens deposited in PubChem by several laboratories.
UBC13 polyUb – UBC13 polyubiquitin chain formation inhibitors, primary screen, biochemical, TR-FRET, uHTS. 0.47% of 330,000 active. Ubiquitin-conjugating enzyme E2 N (Homo sapiens), P61088. inhibition, % at 20 µM. AID 485273, 2010; in the data active = inhibition above about 45%, passing the limit was not always enough
Target sequence (P61088 whole entry, looked up): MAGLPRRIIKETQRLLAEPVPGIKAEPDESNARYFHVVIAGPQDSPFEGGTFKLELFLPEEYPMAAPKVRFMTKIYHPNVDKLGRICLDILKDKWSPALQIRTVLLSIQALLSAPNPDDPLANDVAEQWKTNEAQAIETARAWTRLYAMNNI
SR-BI HDL uptake – inhibitors of SR-BI mediated HDL lipid uptake, primary screen, ldlA[mSR-BI] cells, fluorescence, single point | ldlA[mSR-BI] CHO cells, DiI-HDL uptake fluorescence, 3 h | Scavenger receptor class B member 1 (Mus musculus), Q61009 | 0.96% of 320,000 active | inhibition, % at 12.5 µM;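 active = mean replicate inhibition of at least 70% and a set share of replicates each scoring 70 or more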;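 also: 0% = median of neutral control wells and 100% = median of positive control wells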
Target sequence (Q61009 whole entry, looked up): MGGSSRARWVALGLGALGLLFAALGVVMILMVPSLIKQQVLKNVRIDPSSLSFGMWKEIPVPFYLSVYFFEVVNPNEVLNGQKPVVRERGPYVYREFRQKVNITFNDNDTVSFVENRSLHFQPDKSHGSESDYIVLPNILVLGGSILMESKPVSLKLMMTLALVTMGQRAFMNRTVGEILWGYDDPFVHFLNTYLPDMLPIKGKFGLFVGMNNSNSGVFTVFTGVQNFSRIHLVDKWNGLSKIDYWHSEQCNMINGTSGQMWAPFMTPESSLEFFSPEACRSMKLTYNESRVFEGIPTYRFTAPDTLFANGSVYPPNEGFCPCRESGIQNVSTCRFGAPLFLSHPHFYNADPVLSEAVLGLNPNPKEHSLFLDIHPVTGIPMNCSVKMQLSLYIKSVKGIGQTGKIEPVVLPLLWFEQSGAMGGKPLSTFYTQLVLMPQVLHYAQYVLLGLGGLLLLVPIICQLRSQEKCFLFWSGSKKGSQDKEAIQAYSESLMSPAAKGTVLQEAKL
Neddylation inh – inhibitors of cullin neddylation, primary screen, biochemical, TR-FRET, uHTS, NAE and Ubc12; NEDD8-conjugating enzyme Ubc12 (Homo sapiens) + NEDD8-activating enzyme E1 regulatory …; 0.58% of 360,000 active; inhibition, % at 25 µM; in the data active = inhibition above about 36%
SR-BI uptake up – activators of SR-BI mediated DiI-HDL uptake, primary screen, ldlA[mSR-BI] CHO cells, DiI fluorescence | 3 h; 100 = double the neutral-control signal | 0.096% of 320,000 active | activation, % at 12.5 µM;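 active = mean replicate activation of at least 60% and every replicate at or above 60%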;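 also: 0% = median plate neutral-control signal and 100% = twice that signal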
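Test system: SR-BI-overexpressing, LDLR-lacking CHO cells; Medium: Ham's F12 with 0.5% BSA, HEPES 25 mM, pH 7.4; Schedule: 3 h, 37 °C; Technique: bottom-read fluorescence, 550/595 nm.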
* marks the source's active call; other numbers are inactive results; i = inactive; · = no result shown. This is a sample that favours compounds with a hit; in the whole collection about 1.9% have one here.

SMILES | UBC13 polyUb | SR-BI HDL uptake | Neddylation inh | SR-BI uptake up
CCOCCCn1c(SCC(=O)Nc2ccccc2OC)nc2ccccc2c1=O | 18.2 | 20.8 | -9.7 | -20.8
COc1ccccc1NC(=O)Nc1nc(CC(=O)Nc2cc(F)ccc2F)cs1 | 44.5 | 96.5* | -8.7 | -96.5
COc1cccc(C(O)c2nc(-c3cnn(C)c3)cs2)c1 (stereo not given) | · | · | 4.1 | ·
COC(=O)c1cc(=O)nc2sc(-c3ccc(F)cc3)nn12 | 14.2 | -21.2 | 18.8 | 21.2
COC(=O)C1=C(C)N(Cc2ccccc2)C(=NCCc2cccnc2)N[C@H]1c1ccccc1 | 32.6 | 5.8 | -11.6 | -5.8
Cc1ccc2nc(COC(=O)c3ccc(Cl)nc3)cc(=O)n2c1 | -2.0 | 3.0 | 19.8 | -3.0
CCOCCCNC(=O)C(NC(=O)c1ccccc1O)c1ccc(Cl)cc1 (stereo not given) | 11.6 | -1.5 | 43.1* | 1.5
COC(=O)C1=CN(c2ccc(F)cc2)C=C(C(=O)OC)C1c1ccc([N+](=O)[O-])cc1 | -1.9 | 61.2 | -0.5 | -61.2
CCOc1ccccc1N(C(=O)c1snc(C(N)=O)c1N)C(C(=O)NCc1ccccc1)c1ccc(O)cc1 (stereo not given) | 8.8 | · | 42.4* | ·
Cc1nn(C)c2c1NC(=O)CS2 | · | · | 8.8 | ·
O=C(O)CC/C(=C/c1cccc(NC(=O)c2ccccc2Cl)c1)c1nc2ccccc2s1 | · | 17.1 | 32.8 | -17.1
Cc1cc(NN)nc(Cc2ccccc2)n1 | 4.6 | -2.9 | -6.3 | 2.9
O=C(COC(=O)/C=C/c1ccc(F)cc1)Nc1cc(C(F)(F)F)ccc1N1CCOCC1 | 7.0 | -23.4 | 7.1 | 23.4
CCCc1cc(=O)[nH]c(SCC(=O)Nc2ccc(Cl)c(S(=O)(=O)N3CCOCC3)c2)n1 | -10.5 | 2.4 | 9.3 | -2.4
O=C(CCCl)N1CCN(c2nc(-c3ccccc3)cs2)CC1 | 3.8 | -19.7 | 0.3 | 19.7
COc1cccc(CSc2nc(N)cc(N)n2)c1 | -4.8 | 20.8 | 5.5 | -20.8
COc1ccc(-c2nc(-c3ccc(NC(=O)c4ccc(Br)o4)cc3)no2)cc1OC | -0.6 | 78.5* | 20.7 | -78.5
COC(=O)c1ccc(C2N=C(c3cccs3)CC(c3ccccc3O)N2)cc1 (stereo not given) | -1.3 | 74.8* | 4.8 | -74.8
O=C(c1nc2nc(-c3ccccc3)cc(C(F)(F)F)n2n1)N1CCOCC1 | -4.9 | -6.5 | -1.9 | 6.5
Cc1cc(/C=C\c2ccc3cc(N(C)C)ccc3[n+]2C)c(C)n1-c1ccccc1 | -285.0 | -166.2 | -35.1 | 166.2*
CCN(CC)c1ccc(/C=N/NC(=O)c2cccc(S(=O)(=O)Nc3ccccc3OC)c2)c(O)c1 | -28.4 | 132.0* | · | -132.0
COc1cc(OC)cc(C(=O)Nc2cccc(N3CCCC3)c2)c1 | 6.6 | 87.0* | 15.5 | -87.0
Cc1cc(C(C)(C)C)cc(C)c1COC(=O)c1cccnc1 | 1.6 | · | 2.5 | ·
Cc1ccccc1N(CC(=O)NC1CCCC1)C(=O)C1(C)CC(=O)N=C2C=CC=CN21 (stereo not given) | 13.3 | -23.8 | · | 23.8
O=[N+]([O-])c1ccc(CP(=O)(c2ccccc2)c2ccccc2)cc1 | 3.3 | 28.3 | -29.6 | -28.3
SMILES | UBC13 polyUb | SR-BI HDL uptake | Neddylation inh | SR-BI uptake up
COc1cc(/C=N/NC(=O)c2cc(-c3ccccc3)sc2N)cc(OC)c1OC | -2.7 | · | · | ·
COc1cccc(CNCCc2c[nH]c3ccccc23)c1OCc1ccccc1 | 38.7 | -9.1 | 4.5 | 9.1
CCOC(=O)c1oc2cc(C)cc(C)c2c1C | 5.7 | -12.1 | 10.9 | 12.1
N#Cc1nc(COc2ccc(Cl)cc2Cl)oc1N1CCN(c2ccccc2)CC1 | 8.5 | -117.5 | 9.0 | 117.5*
COc1ccc(C(=O)Nc2nc(C)c(C)s2)cc1OC | 4.9 | 79.1* | 6.0 | -79.1
Nc1ccccc1C(=O)NNC(=O)C(=O)/C=C(\O)c1ccccc1 | -0.1 | · | 47.2* | ·
OCCCCc1nccc2c1[nH]c1ccccc12 | 20.0 | i | · | 538.3*
CC(C)Oc1ccccc1/C=N/NC(=O)c1ccc(F)cc1 | -3.8 | 63.4 | -5.3 | -63.4
COc1ccccc1Oc1ccc(S(=O)(=O)N2CCOCC2)cc1S(=O)(=O)N1CCOCC1 | 7.5 | -8.2 | 6.7 | 8.2
CCOc1ccccc1C(=O)NCC(=O)OCCCOC(=O)CNC(=O)c1ccccc1OCC | 0.3 | 84.5* | 1.3 | -84.4
CCOC(=O)c1[nH]c2ccc(F)cc2c1NC(=O)c1cc(OC)c(OC)c(OC)c1 | -3.8 | 71.5* | 21.0 | -71.5
CCOc1ccc(-n2cc(-c3ccccc3)c3c(N4CCOCC4)ncnc32)cc1 | 10.5 | 81.5* | 25.5 | -81.5
O=C(COC(=O)C1CCCCC1)Nc1cccc(F)c1 | 7.2 | 0.6 | 5.6 | -0.6
CCCc1c(C(=O)N/N=C/c2ccc(OCc3ccccc3)c(OC)c2)nnn1-c1nonc1N | -8.5 | 75.8* | 35.7 | -75.8
CCCC(=O)Nc1c(-c2ccccc2)c(=O)c(C)nn1-c1ccc(C)cc1 | -5.4 | -314.7 | -0.8 | 314.7*
CCN(CC)C(=O)N1CCN(C(=O)N2CCOCC2)CC1 | 0.0 | -2.3 | -2.0 | 2.3
COc1ccc(-c2cc(C(=O)N3CCC3)c3ccccc3n2)cc1OC | 7.3 | 41.6 | 27.6 | -41.6
Cc1ccc(S(=O)(=O)Nc2ccc3c(c2)C(=O)N([C@H](C)CO)C[C@H](C)[C@@H](CN(C)Cc2ccc(-c4ccccc4)cc2)O3)cc1 | 14.9 | -76.0 | 2.0 | 76.0*
O=C(Nc1nc(-c2cc(F)ccc2F)cs1)c1cccc(N2C(=O)CCC2=O)c1 | -4.9 | 68.2 | 0.5 | -68.2
O=[N+]([O-])c1ccc(O)c(/C=N/Nc2ccc(Cl)nn2)c1 | -69.8 | 106.2* | -26.6 | -106.2
CCOC(=O)c1c(C)[nH]c(C(=O)COC(=O)c2ccc(F)c(S(=O)(=O)N3CCOCC3)c2)c1C | 5.2 | 73.6* | -143.0 | -73.6
C/C(=N\NC(=O)c1c(Cl)c(C)nn1C)c1ccc(NC(=O)COc2ccc(Cl)cc2C)cc1 | 3.4 | 71.8* | 23.5 | -71.8
CC(C)C(=O)N1CCN(c2ccccc2NC(=S)NC(=O)c2ccco2)CC1 | -7.8 | 81.3* | 8.8 | -81.3
O=C(OCc1cn([C@H]2CN(CC3CCCCC3)[C@@H](c3ccccc3)C[C@@H]2O)nn1)c1ccccc1 | · | · | 4.6 | ·
COc1ccc(C(C(=O)NCc2ccccc2)N(C(=O)c2snc(C(N)=O)c2N)c2ccccc2OC)cc1OC (stereo not given) | 8.4 | · | 52.9* | ·
SMILES | UBC13 polyUb | SR-BI HDL uptake | Neddylation inh | SR-BI uptake up
O=C(COc1cc2oc(=O)c3c(c2cc1Cl)CCC3)NCc1ccncc1 | 9.0 | 13.0 | -5.1 | -13.0
CCN1C(=O)c2cccc3c(S(=O)(=O)N(C(C)=O)c4ccc(OC(C)=O)cc4)ccc1c23 | 10.5 | 7.5 | 63.4* | -7.5
O=C(C[C@@H]1C/C=C\CC[C@@H](Cc2ccc(F)cc2)C(=O)OC[C@@H]2CCCN2C1=O)N[C@H](CO)Cc1ccccc1 | 1.2 | -2.5 | 4.0 | 2.5
CC1(C)Oc2cc3oc(=O)ccc3cc2C[C@@H]1O | 5.2 | -28.2 | 51.8* | 28.2
CCOc1cc(NC(=O)c2ccccc2OC)c(OCC)cc1NC(=O)c1ccccc1 | -1.3 | 34.5 | · | -34.5
CC(C)Oc1ccc(C(=O)Nc2ccc(N3CCN(C(=O)c4ccco4)CC3)cc2)cc1 | 3.5 | 74.2* | 16.0 | -74.2
